From ChEMBL document CHEMBL1145827, “Structure-activity relationship comparison of (S)-2beta-substituted 3alpha-(bis[4-fluorophenyl]methoxy)tropanes and (R)-2beta-substituted 3beta-(3,4-dichlorophenyl)tropanes at the dopamine transporter” (J Med Chem, 2003)
pIC50, pKi: −log10 of the molar value.

Legend:
[1] = biological target: T1, Sodium-dependent dopamine transporter (Rattus norvegicus, UniProt P23977); experiment: In vitro dopamine transporter binding affinity using [3H]WIN-35428 as radioligand was determined
[2] = biological target: T1, Sodium-dependent dopamine transporter; experiment: In vitro potency for inhibiting [3H]- dopamine uptake was determined; format: functional
In short: (§1)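 [3H]Dopamine uptake inhibition in rat brain synaptosomes, reported as IC50.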

[3] = biological target: T1, Sodium-dependent dopamine transporter; experiment: In vitro inhibitory activity of dopamine transporter using [3H]WIN-35428 as radioligand was determined
In short: (§2)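 Rat brain DAT, radioligand displacement with [3H]WIN 35,428. Ki from at least three independent experiments, each run in triplicate.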

[4] = biological target: Norepinephrine transporter (Rattus norvegicus, UniProt Q9WTR4); experiment: Binding affinity towards norepinephrine transporter using [3H]nisoxetine as radioligand was determined
In short: (§3)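 Radioligand displacement binding for SERT, NET and muscarinic receptors. Ki from at least three independent experiments, each run in triplicate.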

[5] = biological target: T2, Muscarinic acetylcholine receptor M1 (Rattus norvegicus, UniProt P08482); experiment: Binding affinity towards Muscarinic acetylcholine receptor M1 using [3H]pirenzepine as radioligand was determined; in short: as §3
T2 sequence (P08482 whole entry): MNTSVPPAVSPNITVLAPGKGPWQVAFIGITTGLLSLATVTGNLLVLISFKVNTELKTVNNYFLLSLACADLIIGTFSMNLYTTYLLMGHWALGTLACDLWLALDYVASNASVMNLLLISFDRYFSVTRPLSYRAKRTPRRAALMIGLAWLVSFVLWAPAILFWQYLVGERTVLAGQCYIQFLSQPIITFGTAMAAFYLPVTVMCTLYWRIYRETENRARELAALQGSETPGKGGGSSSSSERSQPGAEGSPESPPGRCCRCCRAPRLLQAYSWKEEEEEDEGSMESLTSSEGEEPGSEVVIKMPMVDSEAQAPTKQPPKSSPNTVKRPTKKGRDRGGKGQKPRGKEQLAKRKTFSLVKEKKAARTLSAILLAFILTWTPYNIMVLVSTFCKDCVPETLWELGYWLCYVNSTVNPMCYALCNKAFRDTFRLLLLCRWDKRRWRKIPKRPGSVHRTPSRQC

[6] = biological target: Sodium-dependent serotonin transporter (Rattus norvegicus, UniProt P31652); experiment: Binding affinity towards serotonin transporter using [3H]citalopram as radioligand was determined; in short: as §3
[7] = biological target: T1, Sodium-dependent dopamine transporter; experiment: In vitro potency for inhibiting [3H]- dopamine uptake in rat brain was determined; format: functional, tissue-based; in short: as §1
[8] = biological target: T1, Sodium-dependent dopamine transporter; experiment: Binding affinity towards dopamine transporter; in short: as §2

T1 sequence (P23977 whole entry): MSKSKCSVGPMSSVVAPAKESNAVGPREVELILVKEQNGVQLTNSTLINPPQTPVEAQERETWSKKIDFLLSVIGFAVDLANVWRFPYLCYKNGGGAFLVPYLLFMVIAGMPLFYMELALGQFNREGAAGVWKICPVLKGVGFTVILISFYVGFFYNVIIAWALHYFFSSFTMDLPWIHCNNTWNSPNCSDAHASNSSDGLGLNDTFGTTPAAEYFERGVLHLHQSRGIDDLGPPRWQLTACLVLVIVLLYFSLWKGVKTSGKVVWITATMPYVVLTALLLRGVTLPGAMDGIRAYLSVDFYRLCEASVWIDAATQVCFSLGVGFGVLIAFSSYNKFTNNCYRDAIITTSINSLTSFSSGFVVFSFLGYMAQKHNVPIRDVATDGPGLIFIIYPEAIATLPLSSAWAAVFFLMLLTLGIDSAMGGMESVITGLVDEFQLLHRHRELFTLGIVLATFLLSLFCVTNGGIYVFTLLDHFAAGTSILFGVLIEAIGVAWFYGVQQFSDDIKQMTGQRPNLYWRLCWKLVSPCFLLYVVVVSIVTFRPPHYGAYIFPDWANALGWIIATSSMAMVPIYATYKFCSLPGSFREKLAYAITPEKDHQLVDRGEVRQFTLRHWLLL
Sodium-dependent serotonin transporter, sequence (P31652 whole entry): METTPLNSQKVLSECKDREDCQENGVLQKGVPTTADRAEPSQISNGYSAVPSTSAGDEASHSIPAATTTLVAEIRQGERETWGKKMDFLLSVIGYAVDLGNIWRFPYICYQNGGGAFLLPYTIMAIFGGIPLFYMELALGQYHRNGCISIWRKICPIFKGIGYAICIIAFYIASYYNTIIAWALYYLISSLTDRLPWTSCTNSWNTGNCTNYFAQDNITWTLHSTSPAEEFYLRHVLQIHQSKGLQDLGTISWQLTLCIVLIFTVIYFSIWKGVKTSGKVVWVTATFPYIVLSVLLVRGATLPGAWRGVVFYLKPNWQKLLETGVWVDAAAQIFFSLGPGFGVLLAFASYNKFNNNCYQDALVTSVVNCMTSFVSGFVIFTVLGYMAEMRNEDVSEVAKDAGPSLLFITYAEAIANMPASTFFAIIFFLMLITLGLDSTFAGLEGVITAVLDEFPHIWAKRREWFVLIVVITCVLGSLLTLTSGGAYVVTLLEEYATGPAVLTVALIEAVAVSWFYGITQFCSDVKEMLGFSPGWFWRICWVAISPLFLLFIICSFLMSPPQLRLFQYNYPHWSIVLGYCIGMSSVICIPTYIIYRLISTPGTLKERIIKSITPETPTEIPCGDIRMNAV
Norepinephrine transporter, sequence (Q9WTR4 whole entry): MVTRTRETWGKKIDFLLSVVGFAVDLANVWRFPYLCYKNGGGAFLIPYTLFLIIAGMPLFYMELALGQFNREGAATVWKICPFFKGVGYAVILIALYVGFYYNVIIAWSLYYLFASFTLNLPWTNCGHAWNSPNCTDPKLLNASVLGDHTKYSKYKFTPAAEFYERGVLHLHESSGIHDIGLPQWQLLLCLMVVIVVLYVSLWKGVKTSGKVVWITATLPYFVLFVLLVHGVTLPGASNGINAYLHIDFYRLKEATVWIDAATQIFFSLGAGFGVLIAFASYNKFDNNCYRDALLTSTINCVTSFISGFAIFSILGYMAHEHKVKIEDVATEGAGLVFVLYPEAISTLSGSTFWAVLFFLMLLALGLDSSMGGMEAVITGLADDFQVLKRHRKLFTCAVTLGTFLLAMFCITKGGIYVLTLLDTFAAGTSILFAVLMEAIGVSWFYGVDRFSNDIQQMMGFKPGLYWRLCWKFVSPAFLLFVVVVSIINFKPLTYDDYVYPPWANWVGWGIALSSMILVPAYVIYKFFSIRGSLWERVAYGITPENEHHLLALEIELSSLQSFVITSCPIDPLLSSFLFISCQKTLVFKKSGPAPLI

## CN1C2CCC1[C@@H](C(=O)OCCc1ccc([N+](=O)[O-])cc1)[C@@H](OC(c1ccc(F)cc1)c1ccc(F)cc1)C2 (some centres undefined)
[1]
  pKi: 7.01
[2]
  pIC50: 8.48

## CN1C2CCC1[C@@H](C(=O)OCCc1ccc(N=[N+]=[N-])c(I)c1)[C@@H](c1ccc(Cl)c(Cl)c1)C2 (some centres undefined)
[3]
  pIC50: 7.84

## CCOC(=O)[C@@H]1C2CCC(C[C@@H]1OC(c1ccc(F)cc1)c1ccc(F)cc1)N2C (some centres undefined)
[1]
  pKi: 7.79
[4]
  pKi: 6.20
[2]
  pIC50: 8.74

## CN1C2CCC1[C@@H](C(=O)OCc1ccccc1)[C@@H](OC(c1ccc(F)cc1)c1ccc(F)cc1)C2 (single isomer, unassigned; (+))
[5]
  pKi: 5.36
[6]
  pKi: 5.69
[4]
  pKi: 5.65

## CC(C)OC(=O)[C@@H]1C2CCC(C[C@@H]1OC(c1ccc(F)cc1)c1ccc(F)cc1)N2C (some centres undefined)
[1]
  pKi: 7.52
[2]
  pIC50: 8.21

## CN1C2CCC1[C@@H](C(=O)OCc1ccccc1)[C@@H](OC(c1ccc(F)cc1)c1ccc(F)cc1)C2 (some centres undefined)
[1]
  pKi: 7.32
[2]
  pIC50: 8.66

## CN1C2CCC1[C@@H](C(=O)OCCc1ccccc1)[C@@H](OC(c1ccc(F)cc1)c1ccc(F)cc1)C2 (single isomer, unassigned; (+))
[5]
  pKi: 6.45
[6]
  pKi: 5.50
[4]
  pKi: 5.99

## CN1C2CCC1[C@@H](C(=O)OCCc1ccc(N)c(I)c1)[C@@H](OC(c1ccc(F)cc1)c1ccc(F)cc1)C2 (some centres undefined)
[1]
  pKi: 7.37

## CN1C2CCC1[C@@H](C(=O)OCCc1ccccc1)[C@@H](c1ccc(Cl)c(Cl)c1)C2 (some centres undefined)
[1]
  pKi: 7.96
[7]
  pIC50: 8.49
[8]
  pKi: 7.00

## CN1C2CCC1[C@@H](C(=O)OCCc1ccccc1)[C@@H](OC(c1ccc(F)cc1)c1ccc(F)cc1)C2 (some centres undefined)
[1]
  pKi: 7.44
[2]
  pIC50: 8.59

## CCOC(=O)[C@@H]1C2CCC(C[C@@H]1c1ccc(Cl)c(Cl)c1)N2C (some centres undefined)
[1]
  pKi: 8.26
[7]
  pIC50: 8.72
[8]
  pKi: 7.00

## CN1C2CCC1[C@@H](C(=O)OCCc1ccc(N=C=S)cc1)[C@@H](OC(c1ccc(F)cc1)c1ccc(F)cc1)C2 (some centres undefined)
[3]
  pIC50: 6.27

## COC(=O)[C@@H]1C2CCC(C[C@@H]1c1ccc(Cl)c(Cl)c1)N2C (some centres undefined)
[1]
  pKi: 8.20
[5]
  pKi: 5.50
[7]
  pIC50: 8.85
[6]
  pKi: 8.84
[8]
  pKi: 7.00
[4]
  pKi: 7.80

## CN1C2CCC1[C@@H](C(=O)OCCc1ccc(N)cc1)[C@@H](OC(c1ccc(F)cc1)c1ccc(F)cc1)C2 (some centres undefined)
[1]
  pKi: 7.44
[5]
  pKi: 6.58
[6]
  pKi: 5.82
[4]
  pKi: 5.87
[2]
  pIC50: 8.10

## CN1C2CCC1[C@@H](C(=O)OCCc1ccc(N=[N+]=[N-])c(I)c1)[C@@H](OC(c1ccc(F)cc1)c1ccc(F)cc1)C2 (some centres undefined)
[3]
  pIC50: 6.68

## COC(=O)[C@@H]1C2CCC(C[C@@H]1OC(c1ccc(F)cc1)c1ccc(F)cc1)N2C (some centres undefined)
[2]
  pIC50: 8.82

## CC(C)OC(=O)[C@@H]1C2CCC(C[C@@H]1c1ccc(Cl)c(Cl)c1)N2C (some centres undefined)
[1]
  pKi: 7.75
[7]
  pIC50: 8.57
[8]
  pKi: 7.00

## COC(=O)[C@@H]1C2CCC(C[C@@H]1OC(c1ccc(F)cc1)c1ccc(F)cc1)N2C (single isomer, unassigned; (+))
[4]
  pKi: 6.57

## CN1C2CCC1[C@@H](C(=O)OCc1ccccc1)[C@@H](c1ccc(Cl)c(Cl)c1)C2 (some centres undefined)
[1]
  pKi: 7.46
[7]
  pIC50: 7.72
[8]
  pKi: 7.00

## CC(C)OC(=O)[C@@H]1C2CCC(C[C@@H]1OC(c1ccc(F)cc1)c1ccc(F)cc1)N2C (single isomer, unassigned; (+))
[5]
  pKi: 5.57
[6]
  pKi: 4.92
[4]
  pKi: 6.19
